Source: ChEMBL document CHEMBL4706638, “Mining Natural Products for Macrocycles to Drug Difficult Targets” (J Med Chem, 2021)

Biological target: Keap1/Nrf2 (Homo sapiens, UniProt Q14145)
Assay: Inhibition of Nrf2 peptide (KKKKAFFAQLQLDEETGEFL) binding to Keap1 Kelch domain (321 to 609 residues) (unknown origin) assessed as dissociation constant by surface plasmon resonance based inhibition in solution assay
Type: protein assay
Outline: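 Solution-competition SPR at 20 °C in HBS-P (10 mM HEPES, 150 mM NaCl, 0.05% Tween 20, 1.0 mM TCEP, pH 7.40), 10 µL/min. Nrf2 peptide amine-coupled to CM5 chip (400–600 RU). 25 nM Keap1 Kelch domain (aa321–609) preincubated with compound, injected; initial association slopes (5–15 s) vs compound-free controls give free Keap1. KD by nonlinear regression; mean ± SD of three measurements on distinct samples.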

Sequence of Keap1/Nrf2 (Q16236 whole entry, the tested form may be a part): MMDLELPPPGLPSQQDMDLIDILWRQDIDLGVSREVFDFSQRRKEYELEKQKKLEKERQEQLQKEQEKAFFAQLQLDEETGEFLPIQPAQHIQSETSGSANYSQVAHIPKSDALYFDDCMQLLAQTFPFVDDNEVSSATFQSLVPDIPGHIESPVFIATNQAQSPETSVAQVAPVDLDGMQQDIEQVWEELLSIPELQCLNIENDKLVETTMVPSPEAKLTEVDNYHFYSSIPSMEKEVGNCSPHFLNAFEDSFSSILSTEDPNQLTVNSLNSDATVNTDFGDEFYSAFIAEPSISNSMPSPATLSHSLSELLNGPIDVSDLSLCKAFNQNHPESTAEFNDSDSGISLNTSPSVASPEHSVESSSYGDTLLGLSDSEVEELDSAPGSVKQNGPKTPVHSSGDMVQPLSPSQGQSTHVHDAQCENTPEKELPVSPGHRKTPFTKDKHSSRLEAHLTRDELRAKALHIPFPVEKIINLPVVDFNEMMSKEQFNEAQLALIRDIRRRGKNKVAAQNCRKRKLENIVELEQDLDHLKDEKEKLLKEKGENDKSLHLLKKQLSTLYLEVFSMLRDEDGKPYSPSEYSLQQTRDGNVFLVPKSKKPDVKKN
Sequence of Keap1/Nrf2 (Q14145 whole entry, the tested form may be a part): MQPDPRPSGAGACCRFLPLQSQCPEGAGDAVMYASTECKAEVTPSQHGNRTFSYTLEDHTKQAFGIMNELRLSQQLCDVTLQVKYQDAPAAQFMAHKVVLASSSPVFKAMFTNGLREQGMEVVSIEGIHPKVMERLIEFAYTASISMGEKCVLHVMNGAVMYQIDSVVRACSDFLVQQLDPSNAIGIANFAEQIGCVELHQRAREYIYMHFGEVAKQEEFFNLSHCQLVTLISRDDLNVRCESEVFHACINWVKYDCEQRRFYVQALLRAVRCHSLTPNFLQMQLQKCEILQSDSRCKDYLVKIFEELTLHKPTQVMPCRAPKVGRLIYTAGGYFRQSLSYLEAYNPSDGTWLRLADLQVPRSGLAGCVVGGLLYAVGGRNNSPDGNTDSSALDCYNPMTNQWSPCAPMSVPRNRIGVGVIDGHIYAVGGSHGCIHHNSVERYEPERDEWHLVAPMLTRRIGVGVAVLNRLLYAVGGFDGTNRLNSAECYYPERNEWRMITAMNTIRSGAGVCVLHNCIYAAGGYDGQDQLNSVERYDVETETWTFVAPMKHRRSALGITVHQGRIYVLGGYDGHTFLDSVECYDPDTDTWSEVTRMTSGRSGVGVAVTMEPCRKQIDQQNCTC

Structure (SMILES)	Kd [µM]
CSC[C@@H](NC(=O)[C@@H](COC(=O)c1ccccc1)NC(=O)[C@@H]1CCCN1C(C)=O)C(=O)N(C)C	406
COC(=O)[C@H]1CSCc2ccccc2C(=O)OC[C@@H](NC(=O)[C@H]2CCCN2C(C)=O)C(=O)N1	> 500
COC(=O)[C@H]1CSCc2ccccc2C(=O)OC[C@@H](NC(=O)[C@@H]2C[C@@H](O)CN2C(C)=O)C(=O)N1	270
CNC(=O)[C@H]1CSCc2ccccc2C(=O)OC[C@@H](NC(=O)[C@@H]2CCCN2C(C)=O)C(=O)N1	209
COC(=O)[C@H]1CSCc2ccccc2C(=O)OC[C@H](NC(=O)[C@@H]2CCCN2C(C)=O)C(=O)N1	> 500
COC(=O)[C@@H]1CSCc2ccccc2C(=O)OC[C@H](NC(=O)[C@@H]2CCCN2C(C)=O)C(=O)N1	> 500
COC(=O)[C@H]1CSCc2ccccc2C(=O)OC[C@@H](NC(=O)[C@@H]2CCCN2C(C)=O)C(=O)N1	237
COC(=O)[C@@H]1CSCc2ccccc2C(=O)OC[C@@H](NC(=O)[C@@H]2CCCN2C(C)=O)C(=O)N1	> 500

The remaining lines, values ahead:

Kd [µM]	Structure (SMILES)
> 500	CC(=O)N1CCC[C@H]1C(=O)N[C@@H]1COC(=O)c2ccccc2CSC[C@H](C(N)=O)NC1=O
> 500	CCN(CC)C(=O)[C@H]1CSCc2ccccc2C(=O)OC[C@@H](NC(=O)[C@@H]2CCCN2C(C)=O)C(=O)N1
> 500	CC(=O)N1CCC[C@H]1C(=O)N[C@@H]1COC(=O)c2ccccc2CSC[C@H](C(=O)N(C)C)NC(=O)CNC1=O
> 500	CC(=O)N1CCC[C@H]1C(=O)N[C@@H]1CCOC(=O)c2ccccc2CSC[C@H](C(=O)N(C)C)NC1=O
